The source made the active and inactive calls.
Columns and labels:
Vero [1] = assay: In vitro antiviral activity was determined against Japanese encephalitis virus in monolayer culture of Vero cells; format: functional, cell-based; conditions: Chlorocebus sabaeus
Vaccinia virus = assay: Antiviral activity was determined against Vaccinia virus; format: functional, organism-based; conditions: Orthopoxvirus vaccinia
Vero [2] = assay: Antiviral activity was determined as inhibition of plaque formation against Rift Valley fever in monolayer culture of Vero cells; format: functional, cell-based; conditions: Chlorocebus sabaeus
Vero [3] = assay: In vitro antiviral activity was determined against Sicilian Sandfly Fever virus in monolayer culture of Vero cells; format: functional, cell-based; conditions: Chlorocebus sabaeus
In short: (§1)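 Virus was adsorbed for 1 h onto monolayers: H.Ep.2 cells for Adenovirus type 2, LLC-MK2 cells for Punta Toro, and Vero cells for Sicilian sandfly fever. Medium with a range of drug concentrations was then added. On the day of maximum cytopathic effect in virus-control wells, the medium was removed and the monolayers were stained with crystal violet. Cytopathic effect was scored microscopically.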

[4] = test system: Vesicular stomatitis virus; assay: Antiviral activity was determined against Vesicular Stomatitus virus; format: functional, organism-based
unidentified adenovirus [5] = assay: (§2) In vitro antiviral activity was determined against Adenovirus type 2 in monolayer culture of H.Ep.2 cells; format: functional, organism-based
LLC-MK2 = assay: In vitro antiviral activity was determined against Punta toro virus in monolayer culture of LLC-MK2 cells; format: functional, cell-based; conditions: Cercopithecidae; in short: as §1
Vero [6] = assay: In vitro antiviral activity was determined against Yellow Fever virus in monolayer culture of Vero cells; format: functional, cell-based; conditions: Chlorocebus sabaeus
Pichinde virus = assay: Antiviral activity was determined against Pichinde virus; format: functional, organism-based
[7] = test system: Human immunodeficiency virus 1; assay: Antiviral activity was determined against Human immunodeficiency virus; format: functional, organism-based
unidentified adenovirus [8] = assay: as §2; format: functional, organism-based; in short: as §1; remark: listed apart in the source

Measured: Activity

O=c1[nH]c(=O)n(COC(CO)C(O)CF)cc1I (stereo not given)
inactive: Vero [1] | Vaccinia virus | Vero [2] | Vero [3] | [4] | unidentified adenovirus [5] | LLC-MK2 | Vero [6]

Cc1cn(COC2COP(=O)(Oc3ccc([N+](=O)[O-])cc3)OC2CF)c(=O)[nH]c1=O (stereo not given)
inactive: Vaccinia virus | [4] | unidentified adenovirus [5]

NC(=O)c1ncn(COC(CO)C(O)CF)n1 (stereo not given)
inactive: Vero [1] | Vaccinia virus | Vero [2] | Vero [3] | [4] | unidentified adenovirus [5] | LLC-MK2 | Vero [6]

Cc1cn(COC(CO)C(O)CF)c(=O)[nH]c1=O (stereo not given)
inactive: Pichinde virus | Vero [1] | Vaccinia virus | Vero [2] | Vero [3] | [4] | unidentified adenovirus [5] | [7] | LLC-MK2 | Vero [6]

O=c1ccn(COC(CO)C(O)CF)c(=O)[nH]1 (stereo not given)
inactive: Vero [1] | Vaccinia virus | Vero [2] | Vero [3] | [4] | unidentified adenovirus [5] | [7] | LLC-MK2 | Vero [6]

Nc1nc(O)c2ncn(COC(CO)C(O)CF)c2n1 (stereo not given)
inactive: unidentified adenovirus [8] | Vero [1] | Vaccinia virus | Vero [2] | Vero [3] | [4] | [7] | LLC-MK2 | Vero [6]

O=c1ccn(COC2COP(=O)(Oc3ccc([N+](=O)[O-])cc3)OC2CF)c(=O)[nH]1 (stereo not given)
inactive: Vaccinia virus | [4] | unidentified adenovirus [5]

Reference: ChEMBL document CHEMBL1124827, “The preparation of 2'-deoxy-2'-fluoro-1',2'-seconucleosides as potential antiviral agents” (J Med Chem, 1990)
